Measured values as given in ChEMBL document CHEMBL1123084, “Decomposition reactions of (hydroxyalkyl) nitrosoureas and related compounds: possible relationship to carcinogenicity” (J Med Chem, 1985).

Experiments:
Assay type in all cases: ADME
[1] = Half life in 0.067 M buffer, pH = 8
Outline: (§1)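 Compound at 0.02-0.03 M was decomposed in sealed vials at 37 °C. The pH 3.0 medium was perchloric acid; the other pH values used 0.067 M phosphate buffer (pH 5.5, 6.0, 6.5, 8.0). Loss of starting material was followed by HPLC, and half-life came from first-order ln concentration vs time plots.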

[2] = Half life in 0.067 M (D2O), pH = 7.4
[3] = Half life in 0.01 M HClO4, pH = 3.0; outline: as §1
[4] = Half life in 0.067 M (D20), pH = 6.0; settings: 0.067 M (D2O); outline: as §1
[5] = Half life in 0.10 M buffer, pH = 7.4
[6] = Half life in 0.067 M (D20), pH = 5.5; settings: 0.067 M (D2O); outline: as §1
[7] = Half life in 0.10 M (D20), pH = 7.4; settings: 0.10 M (D2O)
[8] = Half life in 0.067 M (D20), pH = 6.5; settings: 0.067 M (D2O); outline: as §1
[9] = Half life in buffer
Outline: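 Compound was dissolved in pH 7.4 phosphate buffer (0.067 or 0.1 M) in sealed vials at 37 °C. Loss of parent was monitored by HPLC, and the first-order half-life was derived from ln concentration vs time.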

[10] = Half life in 0.067 M buffer, pH = 7.4

CC(O)CN(N=O)C(N)=O (stereo unspecified)
half-life [1]: 6.5 min | half-life [2]: 70 min | half-life [3]: 600 min | half-life [4]: 120 min | half-life [5]: 20 min | half-life [6]: 410 min | half-life [7]: 37.2 min | half-life [8]: 26 min | half-life [9]: 15 min | half-life ([10]; 0.067 M buffer): 14.5 min | T1/2 ([10]; buffer): 9.5 min
